Tests used:
[1] = system: HT-29; experiment: cells; conditions: Homo sapiens, HT-29, 72 h
[2] = cells; conditions: Homo sapiens, NCI-H460, 72 h
[3] = cells; conditions: Homo sapiens, MKN-45, 72 h
[4] = system: A549; experiment: cells; conditions: Homo sapiens, A549, 72 h
[5] = target: T1, Receptor-type tyrosine-protein kinase FLT3 (Homo sapiens, UniProt P36888); experiment: Inhibition of FLT-3 (unknown origin) using poly (Glu, Tyr) 4:1 as substrate after 30 mins by HTRF assay
T1 sequence (P36888 whole entry): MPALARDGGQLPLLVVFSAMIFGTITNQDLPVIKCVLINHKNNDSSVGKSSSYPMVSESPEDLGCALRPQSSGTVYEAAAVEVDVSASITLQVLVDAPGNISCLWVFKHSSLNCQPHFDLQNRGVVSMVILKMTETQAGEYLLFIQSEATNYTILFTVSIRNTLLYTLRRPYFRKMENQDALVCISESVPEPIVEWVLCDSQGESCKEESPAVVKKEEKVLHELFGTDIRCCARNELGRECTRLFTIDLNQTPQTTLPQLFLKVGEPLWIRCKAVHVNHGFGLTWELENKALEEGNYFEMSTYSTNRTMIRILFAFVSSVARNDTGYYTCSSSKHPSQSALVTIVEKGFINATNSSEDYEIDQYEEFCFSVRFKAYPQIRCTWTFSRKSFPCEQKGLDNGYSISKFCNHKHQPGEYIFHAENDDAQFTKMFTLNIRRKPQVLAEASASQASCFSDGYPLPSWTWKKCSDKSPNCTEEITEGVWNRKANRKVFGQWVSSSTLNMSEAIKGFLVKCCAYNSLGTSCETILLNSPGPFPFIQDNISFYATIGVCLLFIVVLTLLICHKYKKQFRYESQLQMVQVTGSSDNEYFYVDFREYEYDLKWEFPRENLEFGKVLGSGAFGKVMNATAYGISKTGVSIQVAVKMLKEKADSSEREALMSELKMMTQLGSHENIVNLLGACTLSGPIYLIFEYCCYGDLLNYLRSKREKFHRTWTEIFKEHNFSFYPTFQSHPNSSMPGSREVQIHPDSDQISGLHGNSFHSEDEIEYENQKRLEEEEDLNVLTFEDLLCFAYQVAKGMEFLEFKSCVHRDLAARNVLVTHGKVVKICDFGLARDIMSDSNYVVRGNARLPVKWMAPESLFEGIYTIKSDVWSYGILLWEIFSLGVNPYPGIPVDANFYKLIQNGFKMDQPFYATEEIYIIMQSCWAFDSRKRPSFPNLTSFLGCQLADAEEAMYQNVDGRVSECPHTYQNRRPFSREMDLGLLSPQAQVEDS

[6] = target: Hepatocyte growth factor receptor (Homo sapiens, UniProt P08581); experiment: Inhibition of c-Met (unknown origin) using poly (Glu, Tyr) 4:1 as substrate after 30 mins by HTRF assay
[7] = target: Mast/stem cell growth factor receptor Kit (Homo sapiens, UniProt P10721); experiment: Inhibition of c-Kit (unknown origin) using poly (Glu, Tyr) 4:1 as substrate after 30 mins by HTRF assay
Procedure, shortened: (§1)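 Purified tyrosine kinase with poly(Glu,Tyr) 4:1 substrate (20 µg/mL) and ATP (10 mM solution) in 50 mM HEPES pH 7.0 buffer containing DTT, MgCl₂, MnCl₂, 0.1% NaN₃; compounds at various concentrations in 1% DMSO. Inhibition normalised to enzyme-free and uninhibited controls; IC50 from inhibition curves.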

[8] = target: Vascular endothelial growth factor receptor 2 (Homo sapiens, UniProt P35968); experiment: Inhibition of VEGFR-2 (unknown origin) using poly (Glu, Tyr) 4:1 as substrate after 30 mins by HTRF assay
[9] = Potency index, ratio of foretinib IC50 to compound IC50 for human H460 cells; assay type: functional
[10] = target: Macrophage-stimulating protein receptor (Homo sapiens, UniProt Q04912); experiment: Inhibition of Ron (unknown origin) using poly (Glu, Tyr) 4:1 as substrate after 30 mins by HTRF assay
Procedure, shortened: as §1

[11] = system: MKN-45; experiment: Potency index, ratio of foretinib IC50 to compound IC50 for human MKN45 cells; assay type: functional
[12] = target: Epidermal growth factor receptor (Homo sapiens, UniProt P00533); experiment: Inhibition of EGFR (unknown origin) using poly (Glu, Tyr) 4:1 as substrate after 30 mins by HTRF assay
Procedure, shortened: as §1

Sequence of Epidermal growth factor receptor (P00533 whole entry): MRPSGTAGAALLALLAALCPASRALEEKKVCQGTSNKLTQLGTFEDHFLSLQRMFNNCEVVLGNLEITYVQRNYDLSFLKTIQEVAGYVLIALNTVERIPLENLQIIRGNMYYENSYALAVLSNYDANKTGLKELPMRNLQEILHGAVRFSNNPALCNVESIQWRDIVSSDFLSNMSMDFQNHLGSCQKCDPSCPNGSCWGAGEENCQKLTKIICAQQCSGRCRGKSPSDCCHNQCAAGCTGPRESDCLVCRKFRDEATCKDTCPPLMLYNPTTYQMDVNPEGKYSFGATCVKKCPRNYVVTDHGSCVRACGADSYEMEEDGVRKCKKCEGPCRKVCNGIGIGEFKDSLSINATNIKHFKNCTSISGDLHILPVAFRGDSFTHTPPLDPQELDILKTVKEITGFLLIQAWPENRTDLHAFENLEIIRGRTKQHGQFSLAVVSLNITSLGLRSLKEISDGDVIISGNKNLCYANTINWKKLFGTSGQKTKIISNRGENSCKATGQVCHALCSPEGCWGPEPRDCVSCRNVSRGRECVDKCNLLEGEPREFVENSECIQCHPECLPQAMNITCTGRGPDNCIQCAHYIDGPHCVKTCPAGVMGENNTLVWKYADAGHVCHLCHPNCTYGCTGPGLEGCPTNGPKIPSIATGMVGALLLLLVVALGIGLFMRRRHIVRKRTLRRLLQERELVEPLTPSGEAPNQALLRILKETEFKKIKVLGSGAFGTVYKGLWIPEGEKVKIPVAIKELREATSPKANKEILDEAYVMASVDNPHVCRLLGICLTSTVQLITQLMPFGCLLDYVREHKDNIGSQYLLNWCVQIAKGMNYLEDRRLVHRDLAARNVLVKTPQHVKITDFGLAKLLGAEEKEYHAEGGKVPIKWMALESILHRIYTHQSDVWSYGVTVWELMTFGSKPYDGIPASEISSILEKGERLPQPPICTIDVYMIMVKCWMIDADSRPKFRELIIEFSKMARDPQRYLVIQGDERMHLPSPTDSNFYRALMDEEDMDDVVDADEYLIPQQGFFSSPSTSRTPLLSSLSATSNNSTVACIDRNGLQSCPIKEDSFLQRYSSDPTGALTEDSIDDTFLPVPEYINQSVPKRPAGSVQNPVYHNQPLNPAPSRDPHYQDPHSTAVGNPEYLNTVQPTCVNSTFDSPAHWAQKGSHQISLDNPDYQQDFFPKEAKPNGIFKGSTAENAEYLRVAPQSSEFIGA
Sequence of Mast/stem cell growth factor receptor Kit (P10721 whole entry): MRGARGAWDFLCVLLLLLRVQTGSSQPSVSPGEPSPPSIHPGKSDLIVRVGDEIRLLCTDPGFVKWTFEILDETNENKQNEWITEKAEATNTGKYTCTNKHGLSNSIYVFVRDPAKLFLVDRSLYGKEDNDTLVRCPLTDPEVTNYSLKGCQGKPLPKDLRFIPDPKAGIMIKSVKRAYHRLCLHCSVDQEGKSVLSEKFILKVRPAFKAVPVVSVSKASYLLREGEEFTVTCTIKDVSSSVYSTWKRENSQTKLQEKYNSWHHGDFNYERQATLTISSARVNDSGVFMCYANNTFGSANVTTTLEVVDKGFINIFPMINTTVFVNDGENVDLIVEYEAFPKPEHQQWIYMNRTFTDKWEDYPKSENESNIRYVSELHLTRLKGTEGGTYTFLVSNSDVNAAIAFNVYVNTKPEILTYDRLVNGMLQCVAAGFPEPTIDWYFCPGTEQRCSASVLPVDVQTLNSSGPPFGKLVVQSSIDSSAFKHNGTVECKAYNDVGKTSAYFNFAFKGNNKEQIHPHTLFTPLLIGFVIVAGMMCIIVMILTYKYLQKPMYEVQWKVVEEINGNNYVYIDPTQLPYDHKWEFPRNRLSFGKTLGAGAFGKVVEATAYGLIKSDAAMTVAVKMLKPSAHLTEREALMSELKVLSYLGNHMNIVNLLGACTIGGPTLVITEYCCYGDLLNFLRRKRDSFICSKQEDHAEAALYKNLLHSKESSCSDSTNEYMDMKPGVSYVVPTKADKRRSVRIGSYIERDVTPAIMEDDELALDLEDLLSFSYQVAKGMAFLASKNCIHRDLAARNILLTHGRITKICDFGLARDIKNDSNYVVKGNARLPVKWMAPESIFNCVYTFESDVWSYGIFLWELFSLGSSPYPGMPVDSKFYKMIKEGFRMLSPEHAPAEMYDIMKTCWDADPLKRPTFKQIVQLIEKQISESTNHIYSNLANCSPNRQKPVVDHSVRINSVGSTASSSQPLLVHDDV
Sequence of Macrophage-stimulating protein receptor (Q04912 25-304 limits assumed): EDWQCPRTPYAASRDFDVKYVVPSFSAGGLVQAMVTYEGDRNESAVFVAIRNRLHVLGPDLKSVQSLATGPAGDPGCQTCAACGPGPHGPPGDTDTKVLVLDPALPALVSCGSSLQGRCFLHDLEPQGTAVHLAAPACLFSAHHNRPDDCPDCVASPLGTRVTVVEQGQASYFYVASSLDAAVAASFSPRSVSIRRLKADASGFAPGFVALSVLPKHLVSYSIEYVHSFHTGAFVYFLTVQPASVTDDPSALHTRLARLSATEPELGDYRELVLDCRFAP
Sequence of Macrophage-stimulating protein receptor (Q04912 310-1400 limits assumed): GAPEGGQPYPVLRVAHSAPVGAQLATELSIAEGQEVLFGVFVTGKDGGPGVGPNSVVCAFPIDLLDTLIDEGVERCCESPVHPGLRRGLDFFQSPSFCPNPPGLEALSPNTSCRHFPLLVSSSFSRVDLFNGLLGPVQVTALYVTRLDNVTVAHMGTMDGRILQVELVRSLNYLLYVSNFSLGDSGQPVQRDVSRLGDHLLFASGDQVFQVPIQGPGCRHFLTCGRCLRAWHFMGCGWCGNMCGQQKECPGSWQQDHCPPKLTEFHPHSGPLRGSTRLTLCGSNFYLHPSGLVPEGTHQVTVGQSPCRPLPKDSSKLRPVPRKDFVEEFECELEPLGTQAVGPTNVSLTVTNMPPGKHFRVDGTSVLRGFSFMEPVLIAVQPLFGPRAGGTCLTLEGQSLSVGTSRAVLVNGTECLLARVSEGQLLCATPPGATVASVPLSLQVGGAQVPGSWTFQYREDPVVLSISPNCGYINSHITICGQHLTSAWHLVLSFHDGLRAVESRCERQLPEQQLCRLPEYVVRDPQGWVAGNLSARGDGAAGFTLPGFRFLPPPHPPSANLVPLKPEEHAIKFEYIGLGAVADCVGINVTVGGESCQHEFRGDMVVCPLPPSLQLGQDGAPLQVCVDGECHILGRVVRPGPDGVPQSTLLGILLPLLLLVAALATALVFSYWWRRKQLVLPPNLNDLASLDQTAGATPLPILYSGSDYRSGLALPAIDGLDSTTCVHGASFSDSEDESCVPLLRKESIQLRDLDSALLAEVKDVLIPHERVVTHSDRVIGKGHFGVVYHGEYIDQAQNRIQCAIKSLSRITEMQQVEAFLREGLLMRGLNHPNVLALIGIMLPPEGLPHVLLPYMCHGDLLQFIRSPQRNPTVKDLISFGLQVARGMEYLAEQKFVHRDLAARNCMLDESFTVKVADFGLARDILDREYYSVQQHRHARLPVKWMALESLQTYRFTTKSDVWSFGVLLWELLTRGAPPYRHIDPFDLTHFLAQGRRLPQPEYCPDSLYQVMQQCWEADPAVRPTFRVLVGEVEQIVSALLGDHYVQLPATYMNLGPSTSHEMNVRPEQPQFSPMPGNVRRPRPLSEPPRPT
Sequence of Hepatocyte growth factor receptor (P08581 whole entry): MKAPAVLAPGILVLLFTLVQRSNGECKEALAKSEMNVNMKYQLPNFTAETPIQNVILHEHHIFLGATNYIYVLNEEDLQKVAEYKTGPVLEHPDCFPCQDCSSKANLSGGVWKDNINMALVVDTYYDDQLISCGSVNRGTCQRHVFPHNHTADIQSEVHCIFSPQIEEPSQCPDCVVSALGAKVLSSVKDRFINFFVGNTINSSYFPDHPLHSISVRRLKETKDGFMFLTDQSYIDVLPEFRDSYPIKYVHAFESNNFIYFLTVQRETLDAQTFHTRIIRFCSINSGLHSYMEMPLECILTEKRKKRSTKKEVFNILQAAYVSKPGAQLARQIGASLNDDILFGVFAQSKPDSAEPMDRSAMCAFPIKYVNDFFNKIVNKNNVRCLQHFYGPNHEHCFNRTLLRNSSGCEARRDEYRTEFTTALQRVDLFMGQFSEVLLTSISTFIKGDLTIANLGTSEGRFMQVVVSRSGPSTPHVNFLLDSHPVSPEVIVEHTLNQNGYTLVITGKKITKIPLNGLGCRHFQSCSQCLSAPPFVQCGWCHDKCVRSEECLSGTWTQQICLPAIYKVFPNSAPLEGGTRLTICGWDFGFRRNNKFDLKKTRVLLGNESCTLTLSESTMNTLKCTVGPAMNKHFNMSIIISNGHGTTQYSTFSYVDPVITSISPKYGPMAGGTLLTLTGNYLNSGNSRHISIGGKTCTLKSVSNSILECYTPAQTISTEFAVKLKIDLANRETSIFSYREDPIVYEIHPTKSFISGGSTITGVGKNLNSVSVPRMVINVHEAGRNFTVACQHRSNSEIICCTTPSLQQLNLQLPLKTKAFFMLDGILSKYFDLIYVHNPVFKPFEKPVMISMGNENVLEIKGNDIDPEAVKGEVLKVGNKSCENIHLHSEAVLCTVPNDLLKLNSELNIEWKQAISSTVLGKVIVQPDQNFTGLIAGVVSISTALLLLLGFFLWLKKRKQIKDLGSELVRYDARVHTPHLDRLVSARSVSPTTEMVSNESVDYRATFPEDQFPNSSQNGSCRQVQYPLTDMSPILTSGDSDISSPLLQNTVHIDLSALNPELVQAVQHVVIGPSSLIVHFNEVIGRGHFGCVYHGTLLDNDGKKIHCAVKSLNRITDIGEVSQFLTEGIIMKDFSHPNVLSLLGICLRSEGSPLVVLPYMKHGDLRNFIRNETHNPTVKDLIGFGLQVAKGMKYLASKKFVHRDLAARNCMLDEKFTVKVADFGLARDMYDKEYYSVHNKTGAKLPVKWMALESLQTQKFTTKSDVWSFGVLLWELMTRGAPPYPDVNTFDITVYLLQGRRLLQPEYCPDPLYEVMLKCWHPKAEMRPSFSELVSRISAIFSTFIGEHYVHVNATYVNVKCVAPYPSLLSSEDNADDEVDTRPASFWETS

IC50 [1]	IC50 [2]	IC50 [3]	IC50 [4]	IC50 [5]	IC50 [6]	IC50 [7]	IC50 [8]	IC50 [10]	IC50 [12]	SMILES	Ratio IC50 [9]	Ratio IC50 [11]
260 nM	360 nM	98 nM	500 nM	–	–	–	–	–	–	COc1cc2c(Oc3ccc(NC(=O)c4c(C)n(-c5ccc(C(F)(F)F)cc5)c(=O)n4C)cc3F)ccnc2cc1OCCCN1CCN(C)CC1	–	–
740 nM	790 nM	320 nM	980 nM	–	–	–	–	–	–	COc1cc2c(Oc3ccc(NC(=O)c4c(C)n(-c5ccccc5)c(=O)n4C)cc3F)ccnc2cc1OCCCN1CCOCC1	–	–
940 nM	1030 nM	510 nM	1460 nM	–	–	–	–	–	–	COc1cc2c(Oc3ccc(NC(=O)c4c(C)n(-c5ccccc5)c(=O)n4C)cc3F)ccnc2cc1OCCCN1CCCC1	–	–
560 nM	650 nM	240 nM	790 nM	–	–	–	–	–	–	COc1cc2c(Oc3ccc(NC(=O)c4c(C)n(-c5ccccc5)c(=O)n4C)cc3F)ccnc2cc1OCCCN1CCCCC1	–	–
360 nM	590 nM	210 nM	660 nM	–	–	–	–	–	–	COc1cc2c(Oc3ccc(NC(=O)c4c(C)n(-c5ccccc5)c(=O)n4C)cc3F)ccnc2cc1OCCCN1CCC(C)CC1	–	–
300 nM	420 nM	190 nM	600 nM	–	–	–	–	–	–	COc1cc2c(Oc3ccc(NC(=O)c4c(C)n(-c5ccccc5)c(=O)n4C)cc3F)ccnc2cc1OCCCN1CCN(C)CC1	–	–
790 nM	940 nM	430 nM	1120 nM	–	–	–	–	–	–	COc1cc2c(Oc3ccc(NC(=O)c4c(C)n(-c5ccc(C)cc5)c(=O)n4C)cc3F)ccnc2cc1OCCCN1CCC(C)CC1	–	–
490 nM	510 nM	360 nM	830 nM	–	–	–	–	–	–	COc1cc2c(Oc3ccc(NC(=O)c4c(C)n(-c5ccc(C)cc5)c(=O)n4C)cc3F)ccnc2cc1OCCCN1CCN(C)CC1	–	–
790 nM	940 nM	490 nM	1040 nM	–	–	–	–	–	–	COc1ccc(-n2c(C)c(C(=O)Nc3ccc(Oc4ccnc5cc(OCCCN6CCC(C)CC6)c(OC)cc45)c(F)c3)n(C)c2=O)cc1	–	–
560 nM	690 nM	440 nM	960 nM	–	–	–	–	–	–	COc1ccc(-n2c(C)c(C(=O)Nc3ccc(Oc4ccnc5cc(OCCCN6CCN(C)CC6)c(OC)cc45)c(F)c3)n(C)c2=O)cc1	–	–
240 nM	250 nM	84 nM	520 nM	–	–	–	–	–	–	COc1cc2c(Oc3ccc(NC(=O)c4c(C)n(-c5ccc(F)cc5)c(=O)n4C)cc3F)ccnc2cc1OCCCN1CCC(C)CC1	–	–
190 nM	260 nM	67 nM	430 nM	–	–	–	–	–	–	COc1cc2c(Oc3ccc(NC(=O)c4c(C)n(-c5ccc(F)cc5)c(=O)n4C)cc3F)ccnc2cc1OCCCN1CCN(C)CC1	–	–
170 nM	200 nM	62 nM	420 nM	–	–	–	–	–	–	COc1cc2c(Oc3ccc(NC(=O)c4c(C)n(-c5ccc(Cl)cc5)c(=O)n4C)cc3F)ccnc2cc1OCCCN1CCC(C)CC1	–	–
140 nM	170 nM	58 nM	360 nM	–	–	–	–	–	–	COc1cc2c(Oc3ccc(NC(=O)c4c(C)n(-c5ccc(Cl)cc5)c(=O)n4C)cc3F)ccnc2cc1OCCCN1CCN(C)CC1	–	–
280 nM	550 nM	160 nM	680 nM	–	–	–	–	–	–	COc1cc2c(Oc3ccc(NC(=O)c4c(C)n(-c5ccc(Br)cc5)c(=O)n4C)cc3F)ccnc2cc1OCCCN1CCC(C)CC1	–	–
290 nM	360 nM	120 nM	480 nM	–	–	–	–	–	–	COc1cc2c(Oc3ccc(NC(=O)c4c(C)n(-c5ccc(Br)cc5)c(=O)n4C)cc3F)ccnc2cc1OCCCN1CCN(C)CC1	–	–

IC50 [1]	IC50 [2]	IC50 [3]	IC50 [4]	IC50 [5]	IC50 [6]	IC50 [7]	IC50 [8]	IC50 [10]	IC50 [12]	SMILES	Ratio IC50 [9]	Ratio IC50 [11]
390 nM	540 nM	170 nM	620 nM	–	–	–	–	–	–	COc1cc2c(Oc3ccc(NC(=O)c4c(C)n(-c5ccc(F)c(F)c5)c(=O)n4C)cc3F)ccnc2cc1OCCCN1CCOCC1	–	–
230 nM	230 nM	95 nM	530 nM	–	–	–	–	–	–	COc1cc2c(Oc3ccc(NC(=O)c4c(C)n(-c5ccc(F)c(F)c5)c(=O)n4C)cc3F)ccnc2cc1OCCCN1CCC(C)CC1	–	–
180 nM	240 nM	86 nM	400 nM	–	–	–	–	–	–	COc1cc2c(Oc3ccc(NC(=O)c4c(C)n(-c5ccc(F)c(F)c5)c(=O)n4C)cc3F)ccnc2cc1OCCCN1CCN(C)CC1	–	–
200 nM	250 nM	89 nM	430 nM	–	–	–	–	–	–	COc1cc2c(Oc3ccc(NC(=O)c4c(C)n(-c5ccc(F)c(Cl)c5)c(=O)n4C)cc3F)ccnc2cc1OCCCN1CCC(C)CC1	–	–
140 nM	210 nM	73 nM	380 nM	–	–	–	–	–	–	COc1cc2c(Oc3ccc(NC(=O)c4c(C)n(-c5ccc(F)c(Cl)c5)c(=O)n4C)cc3F)ccnc2cc1OCCCN1CCN(C)CC1	–	–
400 nM	590 nM	140 nM	620 nM	–	–	–	–	–	–	COc1cc2c(Oc3ccc(NC(=O)c4c(C)n(-c5ccc(OC(F)(F)F)cc5)c(=O)n4C)cc3F)ccnc2cc1OCCCN1CCC(C)CC1	–	–
270 nM	340 nM	120 nM	440 nM	–	–	–	–	–	–	COc1cc2c(Oc3ccc(NC(=O)c4c(C)n(-c5ccc(OC(F)(F)F)cc5)c(=O)n4C)cc3F)ccnc2cc1OCCCN1CCN(C)CC1	–	–
360 nM	410 nM	130 nM	540 nM	–	–	–	–	–	–	COc1cc2c(Oc3ccc(NC(=O)c4c(C)n(-c5ccc(C(F)(F)F)cc5)c(=O)n4C)cc3F)ccnc2cc1OCCCN1CCC(C)CC1	–	–
520 nM	580 nM	320 nM	880 nM	–	–	–	–	–	–	COc1cc2c(Oc3ccc(NC(=O)c4c(C)n(-c5cccc(C(F)(F)F)c5)c(=O)n4C)cc3F)ccnc2cc1OCCCN1CCC(C)CC1	–	–
430 nM	570 nM	200 nM	770 nM	–	–	–	–	–	–	COc1cc2c(Oc3ccc(NC(=O)c4c(C)n(-c5cccc(C(F)(F)F)c5)c(=O)n4C)cc3F)ccnc2cc1OCCCN1CCN(C)CC1	–	–
140 nM	220 nM	81 nM	450 nM	–	–	–	–	–	–	COc1cc2c(Oc3ccc(NC(=O)c4c(C)n(-c5ccccc5C(F)(F)F)c(=O)n4C)cc3F)ccnc2cc1OCCCN1CCC(C)CC1	–	–
130 nM	190 nM	69 nM	370 nM	–	–	–	–	–	–	COc1cc2c(Oc3ccc(NC(=O)c4c(C)n(-c5ccccc5C(F)(F)F)c(=O)n4C)cc3F)ccnc2cc1OCCCN1CCN(C)CC1	–	–
150 nM	180 nM	43 nM	320 nM	–	–	–	–	–	–	COc1cc2c(Oc3ccc(NC(=O)c4c(C)n(-c5ccccc5Cl)c(=O)n4C)cc3F)ccnc2cc1OCCCN1CCC(C)CC1	–	–
120 nM	130 nM	37 nM	310 nM	–	–	–	–	–	–	COc1cc2c(Oc3ccc(NC(=O)c4c(C)n(-c5ccccc5Cl)c(=O)n4C)cc3F)ccnc2cc1OCCCN1CCN(C)CC1	–	–
86 nM	100 nM	14 nM	250 nM	134 nM	1.42 nM	38.2 nM	92.6 nM	270 nM	> 100000 nM	COc1cc2c(Oc3ccc(NC(=O)c4[nH]c(=O)n(-c5ccccc5Cl)c4C)cc3F)ccnc2cc1OCCCN1CCN(C)CC1	2.1	8.6

Reference: ChEMBL document CHEMBL3593176, “Design and biological evaluation of novel 4-(2-fluorophenoxy)quinoline derivatives bearing an imidazolone moiety as c-Met kinase inhibitors” (Bioorg Med Chem, 2015)
